Measurements published in ChEMBL document CHEMBL1123812, “Pyrroloisoquinoline antidepressants. 2. In-depth exploration of structure-activity relationships” (J Med Chem, 1987).
Calls of active or inactive are those of the source.

Columns and labels:
Mus musculus [1] = species: Mus musculus; experiment: Gross behavioral effects ascertained in mice; W/C indicates weak stimulant or depressant activity of little significance/ overt convulsant; format: functional, organism-based
Outline: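 Male Swiss Webster albino mice, 18–24 g, three per dose, given ip 1, 3, 10, 30, 100 and 300 mg/kg. Gross behaviour observed and held 4 days. Estimated LD50 range from lethality count on day 4. Scored as weak stimulant/depressant, significant stimulant, significant depressant or overt convulsant.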

[2] = target: Sodium-dependent serotonin transporter (Rattus norvegicus) (UniProt P31652); experiment: Ability to inhibit the uptake of [3H]- serotonin(5-HT) 0.1 uM concentration at rat brain synaptosomes; format: functional, subcellular
Sequence of Sodium-dependent serotonin transporter (Rattus norvegicus) (P31652 whole entry): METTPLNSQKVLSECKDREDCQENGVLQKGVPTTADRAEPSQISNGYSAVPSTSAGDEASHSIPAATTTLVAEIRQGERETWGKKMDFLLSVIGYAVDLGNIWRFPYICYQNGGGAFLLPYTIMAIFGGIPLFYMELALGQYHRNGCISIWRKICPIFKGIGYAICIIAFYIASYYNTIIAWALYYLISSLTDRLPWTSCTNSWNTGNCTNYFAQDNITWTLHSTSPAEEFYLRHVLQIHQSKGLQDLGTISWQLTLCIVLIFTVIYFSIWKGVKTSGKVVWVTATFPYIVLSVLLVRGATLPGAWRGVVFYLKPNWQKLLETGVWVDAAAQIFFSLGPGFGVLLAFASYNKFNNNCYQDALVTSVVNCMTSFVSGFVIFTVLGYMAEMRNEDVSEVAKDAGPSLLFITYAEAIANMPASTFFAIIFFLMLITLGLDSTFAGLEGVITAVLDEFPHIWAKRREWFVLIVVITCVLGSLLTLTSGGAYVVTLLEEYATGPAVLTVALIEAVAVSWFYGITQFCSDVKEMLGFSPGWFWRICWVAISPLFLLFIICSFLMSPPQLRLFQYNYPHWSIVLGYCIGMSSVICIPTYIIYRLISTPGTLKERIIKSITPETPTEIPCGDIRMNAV
Outline: (§1)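 Male Wistar rat brain synaptosomes (P2 fraction): hypothalamus for NE, striatum for DA, cerebral cortex for 5-HT. Buffer is Tris- or HEPES-buffered salt medium with glucose, ascorbate and nialamide, pH 7.4 at 37 °C. Preincubated 10 min at 37 °C with compound. Uptake started with [3H]NE 100–300 nM, [3H]DA 50–300 nM or [3H]5-HT 100–200 nM, incubated 3 min (DA) or 6–10 min (NE, 5-HT). Blanks held on ice. Filtered, counted by scintillation.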

Mus musculus [3] = experiment: (§2) Ability to antagonise intraperitoneal dose; inactive (<10% antagonism) at 30 mgjkg is represented as I-30.; format: functional, organism-based
Outline: (§3)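 Nonfasted male Swiss Webster mice, 18–24 g, ten per dose level and in saline controls. Test compound given ip 30 min before tetrabenazine 32 mg/kg ip; dose expressed as free base. Motor activity and ptosis scored. Control response ≤90% corrected by Abbott's formula.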

Mus musculus [4] = species: Mus musculus; experiment: Antagonism of tetrabenazine (TBZ)-induced depression measured in mice by motor activity; format: functional; conditions: Mus musculus; read-out: ED50; outline: as §3
[5] = target: Sodium-dependent dopamine transporter (Rattus norvegicus) (UniProt P23977); experiment: Ability to inhibit the uptake of [3H]dopamine (DA) 0.1 uM concentration at rat brain synaptosomes; format: functional, subcellular; outline: as §1
Sequence of Sodium-dependent dopamine transporter (Rattus norvegicus) (P23977 whole entry): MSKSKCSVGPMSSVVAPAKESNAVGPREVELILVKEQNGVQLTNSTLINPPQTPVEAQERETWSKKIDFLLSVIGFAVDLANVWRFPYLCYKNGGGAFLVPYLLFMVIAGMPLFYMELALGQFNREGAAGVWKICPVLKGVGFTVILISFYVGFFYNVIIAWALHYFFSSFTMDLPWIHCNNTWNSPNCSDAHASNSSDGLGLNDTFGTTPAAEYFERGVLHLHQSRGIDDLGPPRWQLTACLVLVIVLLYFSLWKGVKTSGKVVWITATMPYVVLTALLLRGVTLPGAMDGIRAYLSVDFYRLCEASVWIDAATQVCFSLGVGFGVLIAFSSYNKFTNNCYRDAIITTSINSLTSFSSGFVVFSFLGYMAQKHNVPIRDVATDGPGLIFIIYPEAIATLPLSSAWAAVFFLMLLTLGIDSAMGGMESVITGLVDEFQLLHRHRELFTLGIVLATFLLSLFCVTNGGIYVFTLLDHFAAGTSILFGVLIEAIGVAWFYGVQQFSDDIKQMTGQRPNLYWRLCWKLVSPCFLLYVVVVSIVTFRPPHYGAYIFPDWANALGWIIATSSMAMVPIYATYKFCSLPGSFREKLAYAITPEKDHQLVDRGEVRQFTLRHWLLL

[6] = target: Norepinephrine transporter (Rattus norvegicus) (UniProt Q9WTR4); experiment: Ability to inhibit the uptake of [3H]norepinephrine (NE) 0.1 uM concentration at rat brain synaptosomes; format: functional, subcellular; outline: as §1
Sequence of Norepinephrine transporter (Rattus norvegicus) (Q9WTR4 as listed by the source): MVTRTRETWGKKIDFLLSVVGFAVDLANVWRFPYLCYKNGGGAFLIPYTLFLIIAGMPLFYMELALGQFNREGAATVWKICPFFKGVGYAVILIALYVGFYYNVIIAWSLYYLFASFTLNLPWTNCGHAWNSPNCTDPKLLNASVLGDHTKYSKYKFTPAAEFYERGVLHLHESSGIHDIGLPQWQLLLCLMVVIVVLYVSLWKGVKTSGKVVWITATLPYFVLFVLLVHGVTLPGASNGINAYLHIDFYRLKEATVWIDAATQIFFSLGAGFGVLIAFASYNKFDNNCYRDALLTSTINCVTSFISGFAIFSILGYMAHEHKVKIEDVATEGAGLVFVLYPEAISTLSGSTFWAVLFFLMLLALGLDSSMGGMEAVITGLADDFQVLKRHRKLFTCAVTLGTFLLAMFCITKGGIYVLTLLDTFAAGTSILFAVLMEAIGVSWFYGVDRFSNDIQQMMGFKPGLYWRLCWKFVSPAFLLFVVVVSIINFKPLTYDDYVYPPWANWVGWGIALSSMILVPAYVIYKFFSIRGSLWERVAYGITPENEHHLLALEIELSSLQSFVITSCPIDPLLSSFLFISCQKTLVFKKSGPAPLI

Mus musculus [7] = species: Mus musculus; experiment: Gross behavioral effects ascertained in mice; W indicates weak stimulant or depressant activity of little significance.; format: functional, organism-based
Outline: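 Male Swiss Webster mice, 18–24 g, three per dose, given ip doses of 1, 3, 10, 30, 100 and 300 mg/kg. Observed for gross behavior and held for 4 days. Scored as weak (W), stimulant (S), depressant (D) or convulsant (C).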

Mus musculus [8] = experiment: as §2; format: functional, organism-based; outline: as §3; remark: listed apart in the source
D(2) dopamine receptor = D(2) dopamine receptor (Rattus norvegicus, UniProt P61169); experiment: Binding affinity towards Dopamine receptor D2
Sequence of D(2) dopamine receptor (P61169 whole entry): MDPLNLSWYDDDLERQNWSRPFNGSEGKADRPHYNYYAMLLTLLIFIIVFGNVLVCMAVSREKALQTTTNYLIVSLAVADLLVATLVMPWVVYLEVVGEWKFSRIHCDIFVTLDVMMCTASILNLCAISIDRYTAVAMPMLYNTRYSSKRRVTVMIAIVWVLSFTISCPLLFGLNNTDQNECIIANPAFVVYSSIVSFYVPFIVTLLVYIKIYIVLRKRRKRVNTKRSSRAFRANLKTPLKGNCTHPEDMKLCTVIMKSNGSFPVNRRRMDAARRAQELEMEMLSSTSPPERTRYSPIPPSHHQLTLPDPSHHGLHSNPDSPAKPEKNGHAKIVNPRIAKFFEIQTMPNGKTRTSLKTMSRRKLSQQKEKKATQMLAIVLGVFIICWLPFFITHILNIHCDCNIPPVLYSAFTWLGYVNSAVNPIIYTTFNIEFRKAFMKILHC

[9] = target: Serotonin 1 (5-HT1) receptor (Rattus norvegicus, UniProt P28564+P30940+P19327+P28565); experiment: Binding affinity towards serotonin S1 receptor; format: protein assay
Outline: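 Rat brain crude synaptic membranes in 20 mM NaHEPES pH 7.5. Ligands: α1 cortex […] 0.4 nM, nonspecific with (-)-NE 100 μM, 30 min at 25 °C. […] D2 striatum [3H]spiperone 0.05 nM with (+)-butaclamol 1 μM, 45 min at 37 °C. S1 cortex [3H]5-HT 1 nM plus glutathione and MgCl2, with 5-HT 10 μM, 20 min at 37 °C. […] Samples filtered on GF/B and counted.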

[10] = target: T1, Adrenergic receptor alpha-2 (Rattus norvegicus, UniProt P22086+P19328+P22909); experiment: Binding affinity towards alpha-2 adrenergic receptor; format: protein assay
T1 sequence (P22086 whole entry): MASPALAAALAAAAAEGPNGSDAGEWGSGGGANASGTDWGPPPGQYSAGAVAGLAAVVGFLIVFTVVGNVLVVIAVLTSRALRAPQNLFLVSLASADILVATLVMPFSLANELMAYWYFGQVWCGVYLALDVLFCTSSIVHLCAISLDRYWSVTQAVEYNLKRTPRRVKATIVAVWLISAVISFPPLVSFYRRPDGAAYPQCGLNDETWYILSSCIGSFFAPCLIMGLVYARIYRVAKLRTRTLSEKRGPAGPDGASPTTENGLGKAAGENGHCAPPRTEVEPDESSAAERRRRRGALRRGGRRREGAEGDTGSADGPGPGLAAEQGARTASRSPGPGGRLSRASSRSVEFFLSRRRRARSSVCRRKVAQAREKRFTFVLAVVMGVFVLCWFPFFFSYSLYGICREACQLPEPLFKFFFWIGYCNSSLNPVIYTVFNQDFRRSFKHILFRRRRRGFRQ
T1 sequence (P19328 whole entry): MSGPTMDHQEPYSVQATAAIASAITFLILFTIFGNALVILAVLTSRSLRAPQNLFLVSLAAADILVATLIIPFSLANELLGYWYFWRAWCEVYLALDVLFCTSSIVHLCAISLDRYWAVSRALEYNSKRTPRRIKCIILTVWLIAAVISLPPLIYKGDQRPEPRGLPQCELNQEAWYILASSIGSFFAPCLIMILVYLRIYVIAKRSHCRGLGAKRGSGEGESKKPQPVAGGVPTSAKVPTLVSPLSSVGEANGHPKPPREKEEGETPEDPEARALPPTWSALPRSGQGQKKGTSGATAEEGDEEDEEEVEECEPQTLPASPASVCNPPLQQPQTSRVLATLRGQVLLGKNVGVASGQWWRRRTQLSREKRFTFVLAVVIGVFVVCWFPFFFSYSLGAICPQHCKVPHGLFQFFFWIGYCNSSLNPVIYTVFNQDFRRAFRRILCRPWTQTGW
T1 sequence (P22909 whole entry): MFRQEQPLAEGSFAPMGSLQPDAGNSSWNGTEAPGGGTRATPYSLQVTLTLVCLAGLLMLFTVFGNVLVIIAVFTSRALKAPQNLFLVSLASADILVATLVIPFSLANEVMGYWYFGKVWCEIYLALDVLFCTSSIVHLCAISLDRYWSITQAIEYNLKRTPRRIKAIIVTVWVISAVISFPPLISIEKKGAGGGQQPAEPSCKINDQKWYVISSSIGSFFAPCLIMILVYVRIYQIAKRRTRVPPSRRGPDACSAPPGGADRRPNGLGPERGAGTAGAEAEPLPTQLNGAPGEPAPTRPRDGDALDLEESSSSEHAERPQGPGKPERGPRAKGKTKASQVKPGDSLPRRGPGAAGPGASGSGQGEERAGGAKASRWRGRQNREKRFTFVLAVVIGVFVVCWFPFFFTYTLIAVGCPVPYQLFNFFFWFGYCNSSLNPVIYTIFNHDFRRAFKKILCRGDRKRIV

[11] = target: Norepinephrine transporter (Rattus norvegicus, UniProt Q9WTR4); experiment: Inhibition of uptake of tritiated norepinephrine (NE) in rat synaptosomes; format: subcellular, Brain
Sequence of Norepinephrine transporter (Q9WTR4 whole entry): as the sequence (Q9WTR4 as listed by the source) above

Mus musculus [12] = experiment: Ability to antagonise intraperitoneal administration; weakly active (>=10% and <=30% antagonism) at 30 mg/kg is represented as >30; format: functional; conditions: ip; outline: as §3

| inhibition [2] [%] | inhibition [5] [%] | inhibition [6] [%] | Ki (D(2) dopamine receptor) [µM] | Ki [9] [µM] | Ki [10] [µM] | Compound | behavior (Mus musculus [1]) | ED50 (Mus musculus [3]) | ED50 (Mus musculus [4]) [mg/kg] | behavior (Mus musculus [7]) | ED50 (Mus musculus [8]) | Ki [11] [µM] | ED50 at 30 mg/kg (Mus musculus [12]) [mg/kg] |
| --- | --- | --- | --- | --- | --- | --- | --- | --- | --- | --- | --- | --- | --- |
| 4 | 0 | 4 | – | – | – | c1ccc([C@@]23CCCN2CCc2ccccc23)cc1 | Weak/Overt convulsant | inactive | > 60 | – | – | – | – |
| 3 | 3 | 0 | – | – | – | C[C@H]1[C@@H](c2ccccc2)c2ccccc2[C@@H]2CCCN21 | – | inactive | > 60 | Weak | – | – | – |
| 4 | 33 | 0 | – | – | – | c1ccc([C@@H]2CN3CC[C@@H]4CCCC[C@@]43c3ccccc32)cc1 | – | inactive | – | Weak | inactive | – | – |
| – | – | – | 0.056 | 5 | 0.051 | CN(C)CCCN1c2ccccc2CCc2ccc(Cl)cc21 [CLOMIPRAMINE] | – | – | – | – | – | – | – |

| Compound | inhibition [2] [%] | inhibition [5] [%] | inhibition [6] [%] | Ki (D(2) dopamine receptor) [µM] | Ki [9] [µM] | Ki [10] [µM] | behavior (Mus musculus [1]) | ED50 (Mus musculus [3]) | ED50 (Mus musculus [4]) [mg/kg] | behavior (Mus musculus [7]) | ED50 (Mus musculus [8]) | Ki [11] [µM] | ED50 at 30 mg/kg (Mus musculus [12]) [mg/kg] |
| --- | --- | --- | --- | --- | --- | --- | --- | --- | --- | --- | --- | --- | --- |
| F[C@@]1(c2ccccc2)CN2CCC[C@H]2c2ccccc21 | -3 | 22 | – | – | – | – | Weak/Overt convulsant | – | > 30 | – | – | ~0.1 | > 30 |
